Measurements from ChEMBL document CHEMBL2385009, “Guaiane-type sesquiterpenes from Curcuma phaeocaulis and their inhibitory effects on nitric oxide production” (J Nat Prod, 2013).

How the values were obtained:
RAW264.7 [1] = test: Antiinflammatory activity in mouse RAW264.7 cells assessed as inhibition of LPS-induced nitric oxide production after 24 hrs by Griess assay; format: functional, cell-based; details: RAW264.7, 24 h
Method in brief: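 RAW 264.7 cells seeded at 1 × 10^5 cells/well, stimulated with LPS 1 μg/mL with or without test compound, 37 °C for 24 h. Nitrite in cell-free supernatant, taken as the NO indicator, measured by Griess reaction: supernatant mixed 1:1 with equal parts 1% sulfanilamide in 5% phosphoric acid and 0.1% N-(1-naphthyl)ethylenediamine, absorbance at 540 nm. Values given as IC50.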

RAW264.7 [2] = test: Cytotoxicity against mouse RAW264.7 cells at IC50 by MTT assay; format: cell-based

| SMILES | IC50 (RAW264.7 [1]) | Activity (RAW264.7 [2]) |
| --- | --- | --- |
| CC1=C2C[C@]3(O)[C@H](C)CC[C@H]3[C@@](C)(O)C=C2OC1=O | 30.1 µM | Non-toxic |
| C=C1C[C@]2(O)O[C@@]3(CC2=C(C)C)[C@@H](C)CC[C@@H]13 [ISOCURCUMENOL] | 9.8 µM | Non-toxic |
| C[C@]12CCC(=O)C=C1CC[C@@H]1[C@@H]2[C@@H](O)C[C@@]2(C)[C@H]1CC[C@]2(O)C(=O)CO [HYDROCORTISONE] | 43.8 µM |  |
| CC1=C2C[C@@H]3[C@@](C)(O)CC[C@]34O[C@]4(C)[C@H](O)[C@]2(O)OC1=O [ZEDOAROLIDE A] | 87.1 µM | Non-toxic |
| CC1=C2C[C@H]3[C@H](CC[C@]3(C)O)[C@](C)(O)C=C2OC1=O | 2.9 µM | Non-toxic |
| CC1=C2C[C@@H]3[C@@](C)(O)CC[C@]3(O)[C@@](C)(O)C=C2OC1=O [ZEDOALACTONE D] | 1.6 µM | Non-toxic |
| CC(C)C1=C[C@@H]2[C@@H](CC[C@@H]2C)[C@@](C)(O)CC1 | 11.4 µM | Non-toxic |
| CC1=CC(=O)CC[C@@H]2[C@@](C)(O)CC[C@@]12O | 19.6 µM | Non-toxic |
| CC(C)=C1C[C@H]2[C@@H](CC[C@]2(C)O)[C@](C)(O)CC1=O [ZEDOARONDIOL] | 54.2 µM | Non-toxic |
| CC1=CC(=O)C(=C(C)C)C[C@H]2[C@H]1CC[C@]2(C)O [PROCURCUMENOL] | 13.7 µM | Non-toxic |
| CC1=C2C[C@H]3[C@@](C)(O)CC[C@@]34O[C@@]2(C[C@@]4(C)O)OC1=O | 1.5 µM | Non-toxic |
| CC1=C[C@@]2(O)O[C@@]3(CC2=C(C)C)[C@H](C)CC[C@@H]13 | 52.2 µM | Non-toxic |
| CC1=C2C[C@H]3[C@H](CC[C@]3(C)O)[C@@](C)(O)C[C@@H]2OC1=O [ZEDOALACTONE C] | 61.8 µM | Non-toxic |
| CC1=CC(=O)C(=C(C)C)C[C@@]2(O)[C@H]1CC[C@]2(C)O [PROCURCUMADIOL] | 11.7 µM | Non-toxic |
| CC(C)=C1C[C@H]2[C@@H](CC[C@]2(C)O)[C@@](C)(O)CC1=O | 10.3 µM | Non-toxic |
| Cc1cc(=O)c(C(C)(C)O)cc2c1CC[C@]2(C)O | 5.9 µM | Non-toxic |
| CC1=C2C[C@H]3[C@H](CC[C@]3(C)O)[C@@](C)(O)C[C@]2(O)OC1=O [ZEDOAROLIDE B] | 4.6 µM | Non-toxic |
| CC(=O)CCc1ccc(C(C)(C)O)c(=O)cc1C [CURCUMADIONOL] | 54.2 µM | Non-toxic |
| CC1=C2C[C@H]3[C@H](CC[C@]3(C)O)[C@@](C)(O)C[C@H]2OC1=O [ZEDOALACTONE A] | 1.6 µM | Non-toxic |
| CC1=C2C[C@@H]3[C@H](CC[C@@]3(C)O)[C@@](C)(O)C[C@@H]2OC1=O | 57.9 µM | Non-toxic |
| COc1ccc2c(c1)c(CC(=O)O)c(C)n2C(=O)c1ccc(Cl)cc1 [INDOMETHACIN] | 12.1 µM |  |
| CC1=CC(=O)[C@@]2(C[C@]3(O)[C@@H](C)CC[C@@H]13)OC2(C)C [OXYCURCUMENOL EPOXIDE] | 57.4 µM | Non-toxic |
| CC1=C2C[C@@H]3[C@@](C)(O)CC[C@@]3(O)[C@](C)(O)C=C2OC1=O | 3 µM | Non-toxic |
| CC(C)=C1C[C@H]2[C@@H](CC[C@]2(C)O)C(CO)=CC1=O | 12.9 µM | Non-toxic |
| CC(C)C1=C[C@H]2[C@@H](CC[C@]2(C)O)[C@](C)(O)CC1 [ALISMOXIDE] | 4.3 µM | Non-toxic |
| CC(C)=C1C[C@H]2[C@H](CC[C@]2(C)O)[C@@](C)(O)CC1=O [ISOZEDOARONDIOL] | 1.4 µM | Non-toxic |
| CC(C)=C1C[C@H]2[C@H](CC[C@]2(C)O)[C@](C)(O)CC1=O [(1S,4S,5S,10R)-ZEDOARONDIOL] | 16.7 µM | Non-toxic |
| CC1=C2C[C@@H]3[C@@](C)(O)CC[C@]3(O)[C@](C)(O)C=C2OC1=O [ZEDOALACTONE B] | 1.3 µM | Non-toxic |
| CC1=C[C@]2(O)O[C@@]3(CC2=C(C)C)[C@@H](C)CC[C@@H]13 [CURCUMENOL] | 4.2 µM | Non-toxic |
| CC1=C2C[C@@H]3[C@H](CC[C@@]3(C)O)[C@](C)(O)C[C@H]2OC1=O | 1.9 µM | Non-toxic |
